Experimental data published in ChEMBL document CHEMBL5058577, “EUbOPEN Chemogenomics Library 2 (Multiplex)” (2022).

Test system: U2OS
Experiment: Multiplex assay against U2OS
Type: toxicity, cell-based
Settings: human
Procedure, shortened: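 Per cents of healthy-nucleus cells form the tubulin, mitochondrial-mass and membrane-permeability phenotype values. Live cells were stained at seeding with Hoechst33342, BioTracker Green Microtubule Cytoskeleton Dye, MitoTracker Red and Annexin V Alexa Fluor 680. After compound addition they were imaged on a CQ1 microscope at 37°C and 5% CO2, and CellPathfinder machine-learning gating split them into Hoechst high-intensity objects or normal cells, normal cells into healthy, pyknosed or fragmented nuclei, and pyknosed cells into mitotic or apoptotic.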

[1] = 12 h, 1 µM, compound concentration 1 uM, replicate 1
[2] = 12 h, 1 µM, compound concentration 1 uM, replicate 2
[3] = 12 h, 10 µM, compound concentration 10 uM, replicate 1
[4] = 12 h, 10 µM, compound concentration 10 uM, replicate 2
[5] = 24 h, 1 µM, compound concentration 1 uM, replicate 1
[6] = 24 h, 1 µM, compound concentration 1 uM, replicate 2
[7] = 24 h, 10 µM, compound concentration 10 uM, replicate 1
[8] = 24 h, 10 µM, compound concentration 10 uM, replicate 2
[9] = 48 h, 1 µM, compound concentration 1 uM, replicate 1
[10] = 48 h, 1 µM, compound concentration 1 uM, replicate 2
[11] = 48 h, 10 µM, compound concentration 10 uM, replicate 1
[12] = 48 h, 10 µM, compound concentration 10 uM, replicate 2

Structure (SMILES): CC(C)(C)c1cc(NC(=O)Nc2ccc(-c3cn4c(n3)sc3cc(OCCN5CCOCC5)ccc34)cc2)no1 [QUIZARTINIB]
- Population Apoptotic (%) [1]: 48%
- Population Fragmented Nuclei (%) [1]: 24%
- Population Healthy Nuclei (%) [1]: 61%
- Population Hoechst High Intensity Objects (%) [1]: 6%
- Population Membrane Permeable-Phenotype (%) [1]: 13%
- Population Mitochondria Different-Phenotype (%) [1]: 4%
- Population Mitotic Cells (%) [1]: 51%
- Population Normal (%) [1]: 93%
- Population Pyknosed Nuclei (%) [1]: 14%
- Population Tubulin-Different-Phenotype (%) [1]: 8%
- Total Cell Count [1]: 213
- Population Apoptotic (%) [2]: 78%
- Population Fragmented Nuclei (%) [2]: 17%
- Population Healthy Nuclei (%) [2]: 70%
- Population Hoechst High Intensity Objects (%) [2]: 1%
- Population Membrane Permeable-Phenotype (%) [2]: 6%
- Population Mitochondria Different-Phenotype (%) [2]: 6%
- Population Mitotic Cells (%) [2]: 21%
- Population Normal (%) [2]: 98%
- Population Pyknosed Nuclei (%) [2]: 11%
- Population Tubulin-Different-Phenotype (%) [2]: 4%
- Total Cell Count [2]: 119
- Population Apoptotic (%) [3]: 58%
- Population Fragmented Nuclei (%) [3]: 30%
- Population Healthy Nuclei (%) [3]: 47%
- Population Hoechst High Intensity Objects (%) [3]: 13%
- Population Membrane Permeable-Phenotype (%) [3]: 85%
- Population Mitochondria Different-Phenotype (%) [3]: 26%
- Population Mitotic Cells (%) [3]: 41%
- Population Normal (%) [3]: 86%
- Population Pyknosed Nuclei (%) [3]: 21%
- Population Tubulin-Different-Phenotype (%) [3]: 76%
- Total Cell Count [3]: 197
- Population Apoptotic (%) [4]: 23%
- Population Fragmented Nuclei (%) [4]: 11%
- Population Healthy Nuclei (%) [4]: 65%
- Population Hoechst High Intensity Objects (%) [4]: 6%
- Population Membrane Permeable-Phenotype (%) [4]: 62%
- Population Mitochondria Different-Phenotype (%) [4]: 33%
- Population Mitotic Cells (%) [4]: 76%
- Population Normal (%) [4]: 94%
- Population Pyknosed Nuclei (%) [4]: 22%
- Population Tubulin-Different-Phenotype (%) [4]: 54%
- Total Cell Count [4]: 100
- Population Apoptotic (%) [5]: 57%
- Population Fragmented Nuclei (%) [5]: 25%
- Population Healthy Nuclei (%) [5]: 56%
- Population Hoechst High Intensity Objects (%) [5]: 2%
- Population Membrane Permeable-Phenotype (%) [5]: 15%
- Population Mitochondria Different-Phenotype (%) [5]: 8%
- Population Mitotic Cells (%) [5]: 42%
- Population Normal (%) [5]: 97%
- Population Pyknosed Nuclei (%) [5]: 17%
- Population Tubulin-Different-Phenotype (%) [5]: 7%
- Total Cell Count [5]: 234
- Population Apoptotic (%) [6]: 62%
- Population Fragmented Nuclei (%) [6]: 15%
- Population Healthy Nuclei (%) [6]: 72%
- Population Hoechst High Intensity Objects (%) [6]: 0%
- Population Membrane Permeable-Phenotype (%) [6]: 9%
- Population Mitochondria Different-Phenotype (%) [6]: 4%
- Population Mitotic Cells (%) [6]: 37%
- Population Normal (%) [6]: 99%
- Population Pyknosed Nuclei (%) [6]: 12%
- Population Tubulin-Different-Phenotype (%) [6]: 5%
- Total Cell Count [6]: 134
- Population Apoptotic (%) [7]: 63%
- Population Fragmented Nuclei (%) [7]: 34%
- Population Healthy Nuclei (%) [7]: 34%
- Population Hoechst High Intensity Objects (%) [7]: 11%
- Population Membrane Permeable-Phenotype (%) [7]: 55%
- Population Mitochondria Different-Phenotype (%) [7]: 38%
- Population Mitotic Cells (%) [7]: 36%
- Population Normal (%) [7]: 88%
- Population Pyknosed Nuclei (%) [7]: 30%
- Population Tubulin-Different-Phenotype (%) [7]: 45%
- Total Cell Count [7]: 195
- Population Apoptotic (%) [8]: 51%
- Population Fragmented Nuclei (%) [8]: 10%
- Population Healthy Nuclei (%) [8]: 58%
- Population Hoechst High Intensity Objects (%) [8]: 2%
- Population Membrane Permeable-Phenotype (%) [8]: 40%
- Population Mitochondria Different-Phenotype (%) [8]: 32%
- Population Mitotic Cells (%) [8]: 48%
- Population Normal (%) [8]: 97%
- Population Tubulin-Different-Phenotype (%) [8]: 30%
- Total Cell Count [8]: 96
- Population Apoptotic (%) [9]: 60%
- Population Fragmented Nuclei (%) [9]: 21%
- Population Healthy Nuclei (%) [9]: 61%
- Population Hoechst High Intensity Objects (%) [9]: 3%
- Population Membrane Permeable-Phenotype (%) [9]: 7%
- Population Mitochondria Different-Phenotype (%) [9]: 2%
- Population Mitotic Cells (%) [9]: 39%
- Population Normal (%) [9]: 96%
- Population Pyknosed Nuclei (%) [9]: 16%
- Population Tubulin-Different-Phenotype (%) [9]: 3%
- Total Cell Count [9]: 297
- Population Apoptotic (%) [10]: 73%
- Population Fragmented Nuclei (%) [10]: 16%
- Population Healthy Nuclei (%) [10]: 72%
- Population Hoechst High Intensity Objects (%) [10]: 2%
- Population Membrane Permeable-Phenotype (%) [10]: 9%
- Population Mitochondria Different-Phenotype (%) [10]: 7%
- Population Mitotic Cells (%) [10]: 26%
- Population Normal (%) [10]: 97%
- Population Pyknosed Nuclei (%) [10]: 10%
- Population Tubulin-Different-Phenotype (%) [10]: 6%
- Total Cell Count [10]: 180
- Population Apoptotic (%) [11]: 72%
- Population Fragmented Nuclei (%) [11]: 33%
- Population Healthy Nuclei (%) [11]: 25%
- Population Hoechst High Intensity Objects (%) [11]: 9%
- Population Membrane Permeable-Phenotype (%) [11]: 41%
- Population Mitochondria Different-Phenotype (%) [11]: 33%
- Population Mitotic Cells (%) [11]: 27%
- Population Normal (%) [11]: 90%
- Population Pyknosed Nuclei (%) [11]: 40%
- Population Tubulin-Different-Phenotype (%) [11]: 33%
- Total Cell Count [11]: 219
- Population Apoptotic (%) [12]: 56%
- Population Fragmented Nuclei (%) [12]: 19%
- Population Healthy Nuclei (%) [12]: 48%
- Population Hoechst High Intensity Objects (%) [12]: 5%
- Population Membrane Permeable-Phenotype (%) [12]: 35%
- Population Mitotic Cells (%) [12]: 43%
- Population Normal (%) [12]: 94%
- Population Pyknosed Nuclei (%) [12]: 32%
- Population Tubulin-Different-Phenotype (%) [12]: 28%
- Total Cell Count [12]: 98
